As usually defined, the Ki is the dissociation constant of the complex between target and ligand, obtained from inhibition or displacement. Higher therefore signals a looser hold on the target. As a reminder, the EC50 is the concentration needed to bring the measured effect to its halfway point. Low values mean higher potency in that assay, high ones lower potency in that assay.

The target of test [1] is T1, Alpha-2C adrenergic receptor (Homo sapiens, UniProt P18825).
T1 sequence (P18825 whole entry): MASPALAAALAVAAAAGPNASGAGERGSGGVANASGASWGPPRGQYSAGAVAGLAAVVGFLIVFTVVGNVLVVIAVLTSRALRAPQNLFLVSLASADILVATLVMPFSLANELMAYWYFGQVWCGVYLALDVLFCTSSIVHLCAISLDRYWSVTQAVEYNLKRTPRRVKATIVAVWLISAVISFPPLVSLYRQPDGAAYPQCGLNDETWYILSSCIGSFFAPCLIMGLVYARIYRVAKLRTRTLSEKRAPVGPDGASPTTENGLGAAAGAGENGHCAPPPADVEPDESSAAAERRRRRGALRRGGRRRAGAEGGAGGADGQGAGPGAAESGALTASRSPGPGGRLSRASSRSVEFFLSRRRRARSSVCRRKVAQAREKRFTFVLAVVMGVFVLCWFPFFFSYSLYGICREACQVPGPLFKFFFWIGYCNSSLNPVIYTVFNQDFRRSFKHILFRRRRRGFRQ
Briefly: Displacement of rauwolscine from human Alpha-2C adrenergic receptor expressed in CHO cells. In kind it is cell-based. In outline: (§1)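 Membranes of CHO cells expressing human α2A (CHO-C10), human α2C (CHO-C4) or rat α2B (CHO-RNG) receptor; competition against radiolabeled rauwolscine; affinity constants by nonlinear least-squares curve fitting; at least three separate determinations.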

Test [2] concerns the target T2, Alpha-2B adrenergic receptor (Rattus norvegicus, UniProt P19328).
T2 sequence (P19328 whole entry): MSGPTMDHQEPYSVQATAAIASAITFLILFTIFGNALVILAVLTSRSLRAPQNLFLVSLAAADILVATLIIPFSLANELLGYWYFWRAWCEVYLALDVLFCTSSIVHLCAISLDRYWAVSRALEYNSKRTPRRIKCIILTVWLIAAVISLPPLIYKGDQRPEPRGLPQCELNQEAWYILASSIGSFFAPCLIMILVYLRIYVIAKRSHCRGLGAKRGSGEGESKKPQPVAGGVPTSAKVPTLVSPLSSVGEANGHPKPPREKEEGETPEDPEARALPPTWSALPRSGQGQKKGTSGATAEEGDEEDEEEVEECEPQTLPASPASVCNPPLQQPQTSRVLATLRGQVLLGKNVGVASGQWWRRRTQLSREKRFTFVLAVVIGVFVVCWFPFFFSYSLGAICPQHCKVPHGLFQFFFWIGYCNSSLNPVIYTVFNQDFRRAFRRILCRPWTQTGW
Briefly: Displacement of rauwolscine from rat Alpha-2B adrenergic receptor expressed in CHO cells. In kind it is cell-based. In outline: as §1

In test [3] the target is T3, Alpha-2A adrenergic receptor (Homo sapiens, UniProt P08913).
T3 sequence (P08913 whole entry): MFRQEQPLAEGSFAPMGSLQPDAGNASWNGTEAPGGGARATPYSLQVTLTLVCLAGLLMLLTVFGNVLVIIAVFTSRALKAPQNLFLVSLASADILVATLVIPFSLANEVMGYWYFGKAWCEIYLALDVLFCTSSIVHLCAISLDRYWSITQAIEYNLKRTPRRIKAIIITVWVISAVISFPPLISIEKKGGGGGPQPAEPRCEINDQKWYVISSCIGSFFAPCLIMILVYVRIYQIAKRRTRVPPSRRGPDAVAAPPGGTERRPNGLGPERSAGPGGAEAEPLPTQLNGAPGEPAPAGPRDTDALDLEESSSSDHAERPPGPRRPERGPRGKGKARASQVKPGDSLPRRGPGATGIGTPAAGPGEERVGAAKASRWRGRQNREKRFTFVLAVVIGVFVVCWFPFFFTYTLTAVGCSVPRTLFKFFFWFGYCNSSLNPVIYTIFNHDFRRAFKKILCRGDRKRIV
Kind of test: Displacement of rauwolscine from human Alpha-2A adrenergic receptor expressed in CHO cells. In kind it is cell-based. In outline: as §1

Test [4] deals with T4, Adrenergic receptor alpha-1 (Homo sapiens, UniProt P35348+P25100+P35368).
T4 sequence (P35348 whole entry): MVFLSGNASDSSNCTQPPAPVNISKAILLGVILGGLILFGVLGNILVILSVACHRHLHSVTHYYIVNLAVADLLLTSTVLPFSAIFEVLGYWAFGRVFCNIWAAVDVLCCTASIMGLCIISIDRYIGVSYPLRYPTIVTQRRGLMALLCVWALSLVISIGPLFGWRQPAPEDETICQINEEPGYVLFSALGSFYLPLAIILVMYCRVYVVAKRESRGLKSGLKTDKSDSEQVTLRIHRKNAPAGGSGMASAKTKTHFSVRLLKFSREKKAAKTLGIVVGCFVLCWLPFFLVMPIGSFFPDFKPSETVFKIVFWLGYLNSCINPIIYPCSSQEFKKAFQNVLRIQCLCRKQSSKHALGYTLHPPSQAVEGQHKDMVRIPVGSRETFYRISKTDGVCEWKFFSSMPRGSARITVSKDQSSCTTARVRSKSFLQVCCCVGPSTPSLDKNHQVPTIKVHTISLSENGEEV
T4 sequence (P25100 whole entry): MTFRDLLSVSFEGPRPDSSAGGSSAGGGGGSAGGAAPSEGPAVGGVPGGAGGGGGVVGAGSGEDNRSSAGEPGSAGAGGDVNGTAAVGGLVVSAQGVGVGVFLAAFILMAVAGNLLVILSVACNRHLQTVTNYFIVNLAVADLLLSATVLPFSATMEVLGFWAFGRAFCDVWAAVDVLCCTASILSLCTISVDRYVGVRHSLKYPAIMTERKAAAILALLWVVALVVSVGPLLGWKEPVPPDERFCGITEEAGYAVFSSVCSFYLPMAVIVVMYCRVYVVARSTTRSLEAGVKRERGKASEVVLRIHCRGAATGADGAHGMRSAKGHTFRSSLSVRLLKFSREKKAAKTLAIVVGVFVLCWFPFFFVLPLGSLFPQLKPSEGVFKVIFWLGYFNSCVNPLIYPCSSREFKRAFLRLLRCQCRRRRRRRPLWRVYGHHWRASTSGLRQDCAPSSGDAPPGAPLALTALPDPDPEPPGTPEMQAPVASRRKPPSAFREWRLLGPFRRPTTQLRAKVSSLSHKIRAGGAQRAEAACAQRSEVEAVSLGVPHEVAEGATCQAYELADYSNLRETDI
T4 sequence (P35368 whole entry): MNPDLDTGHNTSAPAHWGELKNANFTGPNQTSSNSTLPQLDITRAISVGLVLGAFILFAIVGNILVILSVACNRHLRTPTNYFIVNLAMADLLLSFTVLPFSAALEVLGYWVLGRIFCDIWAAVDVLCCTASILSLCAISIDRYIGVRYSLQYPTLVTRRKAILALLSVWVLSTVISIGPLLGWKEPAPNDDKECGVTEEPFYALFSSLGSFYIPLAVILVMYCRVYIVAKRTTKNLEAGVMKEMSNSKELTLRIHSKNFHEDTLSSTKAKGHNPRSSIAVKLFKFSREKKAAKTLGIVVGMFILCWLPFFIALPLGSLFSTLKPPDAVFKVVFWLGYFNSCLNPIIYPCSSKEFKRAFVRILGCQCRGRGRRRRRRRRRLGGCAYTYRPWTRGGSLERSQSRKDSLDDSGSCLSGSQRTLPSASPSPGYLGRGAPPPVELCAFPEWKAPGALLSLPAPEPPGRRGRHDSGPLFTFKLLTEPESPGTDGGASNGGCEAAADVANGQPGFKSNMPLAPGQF
Briefly: Displacement of prazosin from Alpha-1 adrenergic receptors of human cerebral cortex homogenate. In kind it is tissue-based. In outline: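 Membranes from human cerebral cortex, giving a mixed α1 subtype population; affinity from competition against radiolabeled prazosin; nonlinear least-squares curve fitting; at least three separate determinations.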

For test [5], the target named is T2, Alpha-2B adrenergic receptor. Kind of test: Effective Concentration at Alpha-2B adrenergic receptor from CHO-RNG cells. In kind it is functional, cell-based. The method in brief:
(§2)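 Functional agonist response measured by Cytosensor microphysiometry in CHO cells expressing α2A (CHO-C10) or rat α2B (CHO-RNG) adrenoceptor.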

Test [6] deals with T1, Alpha-2C adrenergic receptor. Kind of test: Effective concentration at Alpha-2C adrenergic receptor from CHO-C4 cells. In kind it is functional, cell-based. In outline:
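Functional agonist assay in CHO cells expressing the human α2C-adrenoceptor (CHO-C4). Responses were read on a Cytosensor microphysiometer.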

In test [7] the target is T5, Alpha-2B adrenergic receptor (Rattus norvegicus) (UniProt P19328).
T5 sequence (whole entry): T2 sequence (P19328 whole entry)
Briefly: Intrinsic activity relative to Norepinephrine at Alpha-2B adrenergic receptor from CHO-RNG cells. In kind it is cell-based. The method in brief: as §2

The target in test [8] is T6, Alpha-2A adrenergic receptor (Homo sapiens) (UniProt P08913).
T6 sequence (whole entry): T3 sequence (P08913 whole entry)
Briefly: Intrinsic activity relative to Norepinephrine at Alpha-2A adrenergic receptor from CHO-C10 cells. In kind it is cell-based. In outline:
as §2

In test [9] the target is T3, Alpha-2A adrenergic receptor. Briefly: Effective concentration at Alpha-2A adrenergic receptor from CHO-C10 cells. In kind it is functional, cell-based. The method in brief: as §2
For test [10], the target named is T7, Alpha-2C adrenergic receptor (Homo sapiens) (UniProt P18825).
T7 sequence (whole entry): T1 sequence (P18825 whole entry)
The following applies: CHO-C4.

Regarding `COc1ccc(Nc2ncc[nH]2)c(C)c1OC`, the Ki was found to be 1500 nM in [1], 2500 nM in [2], 130 nM in test [3] and 6600 nM in [4].

Consider `Brc1c(Nc2ncc[nH]2)ccc2nccnc12`, for which the Ki is over 10000 nM in test [1], over 10000 nM in [2] and over 100000 nM in test [4].

In the case of `Cc1c(Nc2ncc[nH]2)ccc2c1OCCO2`, the EC50 in test [5] was 41 nM; in test [6], 6.6 nM; in test [9], 8.7 nM. Also, the IA in [7] came out at 1; in test [8], 0.89; in test [10] it was 0.5. Besides, in [4], the Ki was found to be 2100 nM.

With `c1c[nH]c(Nc2ccc3nccnc3c2)n1`, the Ki in [1] is 8800 nM; in test [2] it was 9300 nM; in test [3] it was 3100 nM; in test [4], over 100000 nM.

On to `COc1c(C(C)(C)C)cc(C)c(Nc2ncc[nH]2)c1C`, for which the values for the EC50 in [5], in test [6] and in test [9] were 1100 nM, over 5000 nM and over 5000 nM, respectively. Also, the IA in test [7] came to 0.65. In addition, the Ki in [4] amounted to 4200 nM.

With `Cc1c(Nc2ncc[nH]2)ccc2c1NCCO2`, the EC50 in test [5] worked out at 470 nM; in test [6], 110 nM; in test [9], 124 nM. For the same compound, the Ki in test [2] amounted to 421 nM; in [3], 6 nM; in test [4], 16000 nM. For the same compound, the IA in [7] was found to be 0.88; in test [8], 0.49; in test [10], 0.64.

As to `Clc1cccc(Cl)c1Nc1ncc[nH]1`, the figures for the Ki in test [1] and in [4] were 1100 nM and 6000 nM, respectively.

On to `c1c[nH]c(Nc2ccc3[nH]cnc3c2)n1`, for which the Ki in [1] was determined as 400 nM; in test [2], 640 nM; in [3] it was 76 nM; in test [4], 24000 nM.

In the case of `Cc1c(Nc2ncc[nH]2)ccc2nccnc12`, the Ki was 340 nM in test [1], 1200 nM in test [2] and over 28000 nM in test [4].

Consider `Brc1c(NC2=NCCN2)ccc2nccnc12` [BRIMONIDINE], for which the IA in test [7] is 0.89; in test [8], 0.91; in test [10] it was 0.82. This compound yielded a Ki in [4] of 1800 nM.

Regarding `COc1cc(C)c(Nc2ncc[nH]2)cc1C(C)(C)C`, the Ki was 290 nM in [1], 380 nM in [2], 39 nM in [3] and 16000 nM in [4].

In test [4], `COc1ccc(Nc2ncc[nH]2)c(C)c1` displayed a Ki of 8400 nM.

Turning to `Brc1ccccc1Nc1ncc[nH]1`, the Ki was found to be 1500 nM in [2], 210 nM in test [3] and 11000 nM in test [4].

The values are drawn from ChEMBL document CHEMBL1130342, “Synthesis and evaluation of 2-(arylamino)imidazoles as alpha 2-adrenergic agonists” (J Med Chem, 1997).
